cardiac RTF act – cardiac RTF calcium sensitivity activators, primary screen, biochemical, IANBD-TnC fluorescence, EC20 calcium; Troponin I, cardiac muscle (Homo sapiens) + Troponin T, cardiac muscle (Homo sapiens) + …; IANBD-labeled TnC RTF fluorescence at EC20 calcium; 0% EC20 calcium, 100% full calcium; activation, % at 7.2 µM; 0.24% of 340,000 active; AID 493008, 2010;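 active = activation above the mean over all tested compounds plus 3 SD, cut at about 30% in these data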;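 also: rise in fluorescence read as greater calcium sensitivity of cardiac thin filaments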
Tn6 DDE FP – inhibitors of Tn6 peptide binding to fibrin DD(E), primary screen, biochemical, fluorescence polarization, human fibrin, Tn6 probe | Fibrin DD(E) TRITC-Tn6 fluorescence polarization displacement | inhibition, % at 8.3 µM | 0.21% of 370,000 active;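 active = inhibition above a per-campaign cutoff: mean of compounds within control limits plus 3 SD, cut at about 15% in these data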
Target sequence (P02675 whole entry, looked up): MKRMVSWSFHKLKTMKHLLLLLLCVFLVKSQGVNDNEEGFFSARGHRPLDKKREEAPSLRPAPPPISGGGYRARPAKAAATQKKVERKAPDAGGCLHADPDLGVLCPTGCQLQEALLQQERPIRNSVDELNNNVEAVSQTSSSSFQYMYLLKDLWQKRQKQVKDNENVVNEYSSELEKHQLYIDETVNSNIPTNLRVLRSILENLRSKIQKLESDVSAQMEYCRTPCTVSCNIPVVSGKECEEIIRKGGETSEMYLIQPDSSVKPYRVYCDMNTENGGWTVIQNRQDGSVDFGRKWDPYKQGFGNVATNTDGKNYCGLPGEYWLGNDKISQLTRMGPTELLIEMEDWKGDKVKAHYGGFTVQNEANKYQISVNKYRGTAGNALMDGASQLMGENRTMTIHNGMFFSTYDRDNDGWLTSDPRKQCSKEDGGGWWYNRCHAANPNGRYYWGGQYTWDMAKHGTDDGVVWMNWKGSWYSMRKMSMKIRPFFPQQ
Cardiac RTF inh – cardiac RTF calcium sensitivity inhibitors, primary screen, biochemical, IANBD-TnC fluorescence, EC70 calcium. Troponin I, cardiac muscle (Homo sapiens) + Troponin T, cardiac muscle (Homo sapiens) + …. IANBD-labeled cardiac RTF, Ca2+ fluorescence. inhibition, % at 7.15 µM. 0.12% of 340,000 active;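 active = inhibition above the mean inhibition of all tested compounds plus 3 SD, cut at about 17% in these data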;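 also: assay run at fixed EC70 calcium of 1.6 mM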
CRFBP-R2 agonist – agonists of CRF-BP/CRF-R2 complex, primary screen, cell-based, HEK293, calcium dye fluorescence, uHTS. CRF-binding protein / CRF receptor 2 complex (human). calcium dye fluorescence (FLIPR); percent of saturating CRF peptide response. activation, % at 13.2 µM. 0.46% of 350,000 active. AID 588473, 2011;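 active = activation of at least 50%, plus an integration ratio under a set limit after plate pattern correction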
CRFR2-BP antag – antagonists of CRF-BP/CRF-R2 complex, primary screen, cell-based, HEK293, calcium dye fluorescence, uHTS | CRF-induced calcium fluorescence | inhibition, % at 11.8 µM | 0.59% of 350,000 active;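 active = inhibition of the ligand-induced calcium signal above about 50% at the single tested concentration, limit read from the data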
Tn7 DDE FP – inhibitors of Tn7 peptide binding to fibrin DD(E), primary screen, biochemical, fluorescence polarization, human fibrin, Tn7 probe | Fibrinogen beta chain (Homo sapiens), P02675 | FP displacement of FITC-Tn7 peptide from fibrin DD(E); 0% = median of compound wells per plate | inhibition, % at 8.3 µM | 0.13% of 370,000 active;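 active = inhibition above the mean of compounds falling within the control limits plus 3 SD of them, cut at about 14% in these data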
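Measure: % inhibition scaled between sample-field median and high-control FP; Test system: human fibrin DD(E); Quantity: 2 µM final DD(E) protein; Doses: one dose, 8.3 µM nominal; Schedule: compound with protein 10 min, then 3 h after probe, room temperature; Detection: fluorescence polarization; Medium: Tris buffer with calcium and detergent, pH 7.8.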
Hits are given with their value. Hits are enriched below; roughly 1.4% of the tested compounds scored in any of these assays.

`O=C1c2cccc3c([N+](=O)[O-])ccc(c23)C(=O)N1c1ccc(Cl)cn1` gave cardiac RTF act inactive, Tn6 DDE FP inactive, Cardiac RTF inh inactive, CRFBP-R2 agonist inactive, CRFR2-BP antag 91.2 and Tn7 DDE FP inactive.
O=C1c2cccc3c([N+](=O)[O-])ccc(c23)C(=O)N1c1nccs1 was read as cardiac RTF act inactive, Tn6 DDE FP inactive, Cardiac RTF inh inactive, CRFBP-R2 agonist inactive, CRFR2-BP antag 82.8 and Tn7 DDE FP inactive.
Screening O=C(OCc1ccc2c(c1)OCO2)c1cccc(S(=O)(=O)N2CCCCC2)c1 returned cardiac RTF act inactive, Tn6 DDE FP inactive, Cardiac RTF inh inactive, CRFBP-R2 agonist inactive, CRFR2-BP antag inactive and Tn7 DDE FP inactive.
O=C(COc1ccc(F)cc1Cl)Nc1nnc(-c2ccc(F)c(F)c2)o1 was read as Tn6 DDE FP inactive and Tn7 DDE FP inactive.
COC(=O)CN1CCN(C(=O)c2nocc2C)CC1 was read as Tn6 DDE FP inactive and Tn7 DDE FP inactive.
Screening CCN(CC)c1nc(C=Cc2ccc(N(C)C)cc2)c2nccnc2n1 returned Tn6 DDE FP inactive, CRFBP-R2 agonist 215, CRFR2-BP antag inactive and Tn7 DDE FP inactive.
Screening COC(=O)C1=C[C@@H]([C@@H](C)[C@H](OC)c2ccccc2Br)[C@@H]2OCCC[C@H]12 returned Tn6 DDE FP inactive and Tn7 DDE FP inactive.
`CN(C)S(=O)(=O)c1cccc(NC(=O)C2CCCN(C(=O)c3ccc(Cl)cc3)C2)c1` (stereo not given) gave Tn6 DDE FP inactive, CRFBP-R2 agonist inactive, CRFR2-BP antag inactive and Tn7 DDE FP inactive.
CCOc1ccc(-n2c(SCC(=O)Nc3ccc(S(=O)(=O)Nc4cc(C)nc(C)n4)cc3)nnc2-c2ccc(OC)cc2)cc1 was read as Tn6 DDE FP inactive and Tn7 DDE FP inactive.
Screening Cc1cc(F)ccc1C(O)c1ncc(-c2ccc(Oc3ccccc3)cc2)[nH]1 (stereo not given) returned Tn6 DDE FP inactive and Tn7 DDE FP inactive.
For COc1ccc(OC[C@@H](O)CN2CCC(C(O)(c3ccccc3)c3ccccc3)CC2)cc1 the results were Tn6 DDE FP inactive and Tn7 DDE FP inactive.
For CNc1nc2cc([N+](=O)[O-])c([N+](=O)[O-])cc2nc1NC the results were cardiac RTF act inactive, Tn6 DDE FP inactive, Cardiac RTF inh inactive, CRFBP-R2 agonist 64.9, CRFR2-BP antag 65.8 and Tn7 DDE FP inactive.
`N#Cc1c(N)nc(SC2CCCCC2=O)c(C#N)c1-c1ccco1` (stereo not given) gave cardiac RTF act inactive, Tn6 DDE FP inactive, Cardiac RTF inh inactive, CRFBP-R2 agonist inactive, CRFR2-BP antag 106 and Tn7 DDE FP inactive.
`COc1ccc(S(=O)(=O)N2CCOC2CNC(=O)C(=O)NCCc2ccccc2)cc1C` (stereo not given) gave cardiac RTF act inactive, Tn6 DDE FP inactive, Cardiac RTF inh inactive, CRFBP-R2 agonist inactive, CRFR2-BP antag 139.6 and Tn7 DDE FP inactive.
Screening O=C(NCc1ccc(OC(F)(F)F)cc1)c1cccc2c1C(=O)c1ccc(N3CCCC3)cc1S2(=O)=O returned cardiac RTF act inactive, Tn6 DDE FP inactive, Cardiac RTF inh inactive, CRFBP-R2 agonist 102, CRFR2-BP antag inactive and Tn7 DDE FP inactive.
`CC(C)C1C(=O)N(Cc2cn(CCC3OCCCO3)nn2)CCS(=O)(=O)N1Cc1ccc(-c2ccc(F)nc2)cc1` (stereo not given) gave Tn6 DDE FP inactive, CRFBP-R2 agonist inactive, CRFR2-BP antag inactive and Tn7 DDE FP inactive.
`O=C1CCCc2c1cc(C(=O)O)c(=O)n2-c1ccccc1` gave cardiac RTF act inactive, Tn6 DDE FP inactive, Cardiac RTF inh inactive, CRFBP-R2 agonist inactive, CRFR2-BP antag inactive and Tn7 DDE FP inactive.
For CCOc1ccccc1C(=O)N[C@H](C(=O)OCC(=O)Nc1nnc(-c2ccccc2)o1)C(C)C the results were cardiac RTF act inactive, Tn6 DDE FP inactive, Cardiac RTF inh inactive, CRFBP-R2 agonist inactive, CRFR2-BP antag inactive and Tn7 DDE FP inactive.
Cc1cccc(C)c1NC(=O)C(c1ccccc1)N1CCN(C)CC1 (stereo not given) was read as Tn6 DDE FP inactive and Tn7 DDE FP inactive.
`COc1ccc(-n2c(O)c(/C=C3\C=Nc4ccccc43)c(=O)[nH]c2=O)cc1` gave cardiac RTF act inactive, Tn6 DDE FP inactive, Cardiac RTF inh inactive, CRFBP-R2 agonist 76, CRFR2-BP antag inactive and Tn7 DDE FP inactive.
Screening CCCCCCN1CCN(C2CN(CCCC)S(=O)(=O)C2)CC1 (stereo not given) returned Tn6 DDE FP inactive and Tn7 DDE FP inactive.
O=C(NCc1ccc(Cl)cc1)O[C@H]1CC[C@@]23CCCN2C(=O)CCC[C@H]3C1 was read as Tn6 DDE FP inactive and Tn7 DDE FP inactive.
For COc1ccccc1CCNC(=O)CCn1nc(C)c2c(C)n(-c3ccccc3)nc2c1=O the results were cardiac RTF act inactive, Tn6 DDE FP inactive, Cardiac RTF inh inactive, CRFBP-R2 agonist inactive, CRFR2-BP antag 76.2 and Tn7 DDE FP inactive.
`O=C(NCCN1CCN(C(=O)NC2CCCCC2)CC1)NC1CCCCC1` gave cardiac RTF act inactive, Tn6 DDE FP inactive, Cardiac RTF inh inactive, CRFBP-R2 agonist inactive, CRFR2-BP antag 66.8 and Tn7 DDE FP inactive.
For CC1COc2ccccc2N1S(=O)(=O)c1ccc(Cl)cc1 (stereo not given) the results were cardiac RTF act inactive, Tn6 DDE FP inactive, Cardiac RTF inh inactive, CRFBP-R2 agonist inactive, CRFR2-BP antag inactive and Tn7 DDE FP inactive.
For Cc1cn(CC(=O)N2CCN(c3ccccn3)CC2)c(=O)[nH]c1=O the results were cardiac RTF act inactive, Tn6 DDE FP inactive, Cardiac RTF inh inactive, CRFBP-R2 agonist inactive, CRFR2-BP antag 96 and Tn7 DDE FP inactive.
Cc1cc(-c2ccc(N3CCOCC3)cc2)nc2ccccc12 was read as cardiac RTF act inactive, Tn6 DDE FP inactive, Cardiac RTF inh inactive, CRFBP-R2 agonist 58.1, CRFR2-BP antag inactive and Tn7 DDE FP inactive.
CC1=C(C)/C(=N\OS(=O)(=O)c2ccc(C)cc2)C=CC1=O was read as cardiac RTF act inactive, Tn6 DDE FP inactive, Cardiac RTF inh inactive, CRFBP-R2 agonist 64, CRFR2-BP antag inactive and Tn7 DDE FP inactive.
Screening COc1cc(-c2noc(C)c2-c2ccc(N(C)C)nc2)cc(OC)c1OC returned cardiac RTF act inactive, Tn6 DDE FP inactive, Cardiac RTF inh inactive, CRFBP-R2 agonist 53, CRFR2-BP antag inactive and Tn7 DDE FP inactive.

Source: PubChem BioAssay (several laboratories)
